The record followed here is publication PMC5665024 (Chemical research in toxicology, 2017).

In experiment [1] the target is T1, human DNA polymerase η (pol η) (Homo sapiens, UniProt Q9Y253).
T1 sequence (Q9Y253 1-713): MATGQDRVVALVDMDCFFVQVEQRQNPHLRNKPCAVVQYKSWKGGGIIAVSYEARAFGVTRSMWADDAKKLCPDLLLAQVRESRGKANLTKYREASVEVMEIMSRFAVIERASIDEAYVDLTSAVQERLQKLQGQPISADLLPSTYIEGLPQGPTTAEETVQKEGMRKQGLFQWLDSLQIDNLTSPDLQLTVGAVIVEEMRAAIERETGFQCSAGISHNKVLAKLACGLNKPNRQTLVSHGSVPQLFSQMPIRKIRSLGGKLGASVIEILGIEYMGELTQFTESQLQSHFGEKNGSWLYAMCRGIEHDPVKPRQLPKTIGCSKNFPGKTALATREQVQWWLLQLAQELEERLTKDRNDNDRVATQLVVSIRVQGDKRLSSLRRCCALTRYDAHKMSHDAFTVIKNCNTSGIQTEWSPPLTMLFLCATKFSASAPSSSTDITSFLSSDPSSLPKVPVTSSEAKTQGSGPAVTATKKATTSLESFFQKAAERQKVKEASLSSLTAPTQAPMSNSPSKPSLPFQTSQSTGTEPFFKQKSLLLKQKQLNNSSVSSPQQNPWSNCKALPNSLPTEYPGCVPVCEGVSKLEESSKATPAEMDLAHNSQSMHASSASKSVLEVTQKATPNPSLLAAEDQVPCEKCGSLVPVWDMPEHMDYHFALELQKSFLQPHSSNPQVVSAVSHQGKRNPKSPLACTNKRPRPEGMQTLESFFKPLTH
Description: Steady-state primer extension assay, pol η. Format: biochemical.

In a further experiment the target is KF(exo-) binding to DNA (Escherichia coli, UniProt P00582, D355A/E357A). The experiment can be described thus: Polymerase–DNA interaction, electrophoretic mobility shift assay, KF. Further details: species or system E. coli. The conditions noted are these: native PAGE.
The target in another experiment is pol β (Homo sapiens, UniProt P06746). The experiment can be described thus: Presteady-state burst kinetics. Format: biochemical. The conditions noted are these: modeling with a noncompetitive inhibition scheme (Figure S10).
The next experiment relates to PANC1 cells. The experiment can be described thus: MTS assay of cell proliferation, PANC1. Format: cell-based, human. The following applies: for IC50: Homo sapiens; for −log(IC50) (95% CI): tested compound alone. The essentials: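 Cells grown in DMEM with 10% FBS at 37 °C and 5% CO2. Plated at 5 × 10^3 per well, grown 24 h, then exposed 24 or 72 h to test compound alone or in pairs: 10 μM bleomycin-type or 250 μM alkylating agent added to the lignan, or 10 μM lignan added to either. DMSO 0.2% final; vehicle controls. MTS/PMS for 4 h; A492; cell-free background. Triplicate; IC50 fit, 95% CI.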
A general note: Formazan colour is commonly taken as a measure of viable cells.

Where two headings read alike, the source gives them in different places.

As usually defined, the IC50 is the midpoint of a concentration-inhibition curve. As usually defined, the Ki is a measure of affinity in units of concentration, obtained from inhibition or displacement. The low end stands for a stronger hold on the target, the high end for a looser hold on the target. `C=CCc1ccc(O)c(-c2ccc(O)c(CC=C)c2)c1` [HNL, 2-(4-hydroxy-3-prop-2-enyl-phenyl)-4-prop-2-enyl-phenol]: the IC50 in experiment [1] was 10 µM; with PANC1 cells (PANC-1, 24 h, read-out: −log(IC50) (95% CI), PANC1, 24 h, tested compound alone (converted)), 20 µM; in the experiment on PANC1 cells (PANC-1, 72 h, read-out: −log(IC50) (95% CI), PANC1, 72 h, tested compound alone (converted)), 7.94 µM. In experiment [1], this molecule showed an inhibition constant Ki of 20 µM. Also, the α in experiment [1] (eq 3, factor on Km/Ki, 95% confidence limits) is reported as 0.49 (0.12, 0.85). Besides, the β in experiment [1] (eq 3, residual catalysis with HNL bound, 95% confidence limits) was 0.03 (–0.10, 0.15). Also, in experiment [1] (steady-state kinetic analysis), the “inhibition mechanism versus dCTP” value is listed as “linear mixed-type noncompetitive”. In addition, at KF(exo-) binding to DNA, the “inhibition of DNA binding to polymerase (EMSA)” value was “does not inhibit DNA binding”. The “honokiol off rate constant” value at pol β is 0.16 s⁻¹. Moreover, the “−log(IC50) (95% CI)” value with PANC1 cells (PANC1, 24 h) was 4.6 (4.5, 4.8); in the experiment on PANC1 cells (PANC1, 72 h) it was 4.8 (4.7, 4.9).
